Most compounds without a hit are left out; they make up all but 4.8% or so of the library.
ALR H2O2 inh: human ALR oxidase inhibition via reduced H2O2; P55789; purified ALR, DTT oxidation, H2O2 HRP-luminol luminescence; inhibition, % (concentration not given with the values); 3.8% of 290,000 active; AID 485317;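 active = mean replicate inhibition above about 79%, with every replicate also reaching it, limit read from the data; inconclusive = only one of the two criteria met; inactive = mean below limit and not every replicate reaching it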
Target sequence (P55789 whole entry, looked up): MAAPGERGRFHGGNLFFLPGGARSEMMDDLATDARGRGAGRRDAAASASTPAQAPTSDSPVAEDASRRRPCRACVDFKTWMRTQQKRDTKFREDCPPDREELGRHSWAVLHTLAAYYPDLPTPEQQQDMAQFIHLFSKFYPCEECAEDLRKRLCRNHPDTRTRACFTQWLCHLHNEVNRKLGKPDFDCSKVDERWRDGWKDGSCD
NALP1 inh: inhibitors of NALP1 inflammasome in yeast. S. cerevisiae NALP1/ASC/caspase-1 growth, X-gal OD620, 72 h. inhibition, % at 10 µM. 0.61% of 280,000 active; in the data active = inhibition mostly above about 24%, no sharp cut-off; inactive = mostly below about 32%
NALP3 yeast inh: inhibitors of NALP3 inflammasome in yeast | Yeast reconstituted NLRP3/ASC/caspase-1, beta-gal luminescence, 24 h | inhibition, % at 10 µM | 0.39% of 330,000 active;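 active = inhibition of 50% or more; inactive = inhibition below 50%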;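 also: plate controls were induced DMSO wells for no effect and uninduced yeast grown without galactose for full effect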
UCH37 DUB inh: inhibitors of human deubiquitinating enzyme UCH37; Q9Y5K5; purified proteasome/UCH37, Ub-AMC cleavage fluorescence; 0.33% of 330,000 active; inhibition, % (no concentration beside the values);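 active = mean inhibition over replicate wells above about 20%, limit read from the data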;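 also: 0% = compound-free wells with enzyme and 100% = wells lacking proteasome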
Target sequence (Q9Y5K5 whole entry, looked up): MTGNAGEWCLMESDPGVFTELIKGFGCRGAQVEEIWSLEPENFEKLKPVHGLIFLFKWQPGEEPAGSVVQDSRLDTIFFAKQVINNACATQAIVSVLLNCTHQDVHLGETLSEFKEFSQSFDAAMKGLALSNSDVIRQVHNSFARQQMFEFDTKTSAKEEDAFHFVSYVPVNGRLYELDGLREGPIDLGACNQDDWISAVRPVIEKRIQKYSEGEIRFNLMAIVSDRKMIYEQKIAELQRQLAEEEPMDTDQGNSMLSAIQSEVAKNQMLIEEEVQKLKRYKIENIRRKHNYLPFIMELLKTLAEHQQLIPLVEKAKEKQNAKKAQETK
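Schedule: 30 min plus 25 min, room temperature / Material: human UCH37 within purified proteasomes / Technique: AMC fluorescence intensity at 355/460 nm / Buffer or medium: pH 7.4 Tris-HCl (50 mM) with ovalbumin, ATP-MgCl2, DTT / Controls: wells without proteasome as full block, compound-free enzyme plus substrate as uninhibited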
ATG4B inh: ATG4B (human) cysteine protease inhibition; 0.51% of 340,000 active; ATG4B cleavage of LC3-PLA2, NBD-HPC fluorescence, 1 h; Q9Y4P1; inhibition, % at 8.33 µM; in the data active = inhibition above about 40%
Calb FLC: affects C. albicans growth with fluconazole; C. albicans CaCi-2 (fluconazole-resistant clinical isolate) + fluconazole, Alamar Blue growth, 48 h; growth inhibition, % (test concentration not listed); 0.57% of 300,000 active;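 active = growth inhibition above about 58% in most replicates, limit read from the data, passing the limit was not always enough; inconclusive = exactly half the replicates above a set limit; inactive = most replicates below a set limit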;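 also: all wells also contain fluconazole at 8 µg/ml as a sub-toxic cotreatment; 0% = median of DMSO wells and 100% = median of geldanamycin control wells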
Numbers without * were called inactive; ? = inconclusive; nt = not tested or not shown; ! = not confirmed by another sample.

SMILES	ALR H2O2 inh	NALP1 inh	NALP3 yeast inh	UCH37 DUB inh	ATG4B inh	Calb FLC
CCCCc1c(O)nc(SCC(=O)O)[nH]c1=O	5	-3	3	3	6	-6
COc1ccccc1NC(=O)C1CCN(c2ncccn2)CC1	-7	25*	17	0	2	16
CC(C)Cc1c2c([nH]c(=S)c1C#N)CCCC2	nt	24	18	4	-16	18
CC(=NNC(=O)Cc1ccccc1)c1ccc(Br)s1	nt	nt	nt	0	nt	nt
COc1ccc(C(C)=NNC(=O)C2CC2)cc1	nt	nt	nt	-1	nt	nt
COCCNC(=S)NN=C(C)c1ccccc1F	nt	nt	nt	1	nt	nt
CC(=O)Nc1ccc(S(=O)(=O)N(C)CC(=O)NN=Cc2ccc(C(=O)O)cc2)cc1	nt	nt	nt	2	nt	nt
COc1cccc(C=NN2CCN(Cc3ccccc3)CC2)c1O	nt	nt	nt	5	nt	nt
COc1ccc(C2C(C(C)=O)=C(O)C(=O)N2c2ccc(F)cc2)cc1 (stereo not given)	0	1	7	6	-5	16
C=C(C)C1CCC(C)=C1CC(C)(C)/C=N\n1cnnc1 (stereo not given)	-7	29	21	nt	4	-1
COc1ccc(NC(=O)/C=C2\SC(=O)NC2=O)cc1	97*	4	12	7	0	-4
Cc1ccccc1C(=O)Nc1ccc(S(=O)(=O)Nc2onc(C)c2C)cc1	9	-16	-1	6	-8	-2
CC(C)(C)c1csc(NN=Cc2cccnc2)n1	nt	nt	nt	6	nt	nt
Cc1ccccc1OCC(O)Cn1c(=N)n(CCN2CCOCC2)c2ccccc21 (stereo not given)	-23	43*!	-1	4	-7	-2
CN(c1ccccc1)S(=O)(=O)c1cccc(C(=O)OCC(=O)NCc2ccco2)c1	-8	24*	-14	5	-12	-3
N#CCCN(C(=O)CSc1ccc2c(c1)OCCO2)c1ccc(F)cc1	98*	8	15	-1	11	0
O=C1CSCN1c1cc(Cl)ccc1Cl	42	11	-13	2	3	-7
CC(=NOCC(=O)OCC(=O)N(Cc1ccccc1)C(C)(C)C)c1ccc2c(c1)OCO2	nt	nt	nt	3	nt	nt
COc1ccc(C(=O)C2CCCN(Cc3c(C)[nH]c4ccccc34)C2)c(OC)c1 (stereo not given)	-7	33*	9	nt	nt	-5
Clc1ccc(-c2csc(NNC3=NCCCCC3)n2)cc1	nt	-3	15	1	-10	-11
O=C(CSCc1ccccc1)N1CCN(Cc2ccc3c(c2)OCO3)CC1	-2	23	37	1	-3	1
CC1CC(C)CN(C(=O)CSc2nnc(N)s2)C1 (stereo not given)	95*	8	7	0	-2	3
COC(=O)c1cn(CCOc2ccccc2OC)c2ccccc12	0	9	31	22*	-18	14
O=C(CSc1c2c(nc3ccccc13)CCCC2)NCc1ccco1	98*	6	-13	4	-4	12
CCCC(C(=O)O)N1C(=O)/C(=C/c2cccn2C)SC1=S (stereo not given)	40	6	nt	22*	11	nt
SMILES	ALR H2O2 inh	NALP1 inh	NALP3 yeast inh	UCH37 DUB inh	ATG4B inh	Calb FLC
COc1ccc(OC)c(CNc2nc3ccccc3n2CCN2CCCCC2)c1	-2	13	-2	2	0	-9
COc1ccccc1C(=O)CSc1nccn1C	nt	-8	19	3	-3	-6
CCN(CC)c1ccc(CNc2nc3ccccc3n2C(C)C)cc1	nt	nt	12	-1	2	4
Cc1nn(CC2CCCCC2)c(N)c1-c1ccccc1	98*	-2	26	1	13	1
O/N=C/c1cccn1-c1ccc(O)cc1	99*	-25	-9	nt	-6	?
CCCCc1nnc(NC(=O)C(C)Sc2nc(N)cc(=O)[nH]2)s1 (stereo not given)	2	0	-7	5	-4	76*
O=c1[nH][nH]c(-c2ccccc2O)c1C(C[N+](=O)[O-])c1cccc(Cl)c1 (stereo not given)	nt	101*	22	1	-8	3
CC(=NNC(=O)CN1CCN(Cc2ccccc2)CC1)c1ccncc1	nt	nt	nt	-1	nt	nt
COc1ccc(S(=O)(=O)Nc2nc3ccccc3nc2Nc2cccc(C(=O)O)c2)cc1	98*	-9	14	9	5	2
COc1ccc(C=NNC(=O)c2cc(O)c(O)c(O)c2)cc1CN1CCN(c2ccc(F)cc2)CC1	nt	nt	nt	11	nt	nt
CC1(CC(=O)NN=Cc2ccc(-c3ccc(C(=O)O)cc3)o2)OCCO1	nt	nt	nt	-42	nt	nt
CN(C)c1ccnc(-n2cccc2C=NOCc2ccccc2)c1C#N	nt	nt	nt	5	nt	nt
Cc1occc1C(=O)NCc1ccccn1	82*	24	1	0	8	-4
CCS(=O)(=O)N1CCN=C1SCc1cccc(F)c1	48	8	4	6	0	4
CCCS(=O)(=O)N1CCCC(C(=O)NCCCN(CC)c2cccc(C)c2)C1 (stereo not given)	99*	0	19	3	-11	8
COc1cccc(/C=N/N2C(=O)NC3(CCCCC3)C2=O)c1O	84*	-6	1	nt	-15	-2
C=C(C)C1CC=C(C)C(=NNC(=O)CCC(=O)Nc2ccccc2Cl)C1 (stereo not given)	nt	nt	nt	4	nt	nt
O=C(NCc1ccccc1)c1sc(=S)n2c1[nH]c(=O)c1ccccc12	98*	6	-13	11	-5	87*
COCCn1c(CCc2ccccc2)n[nH]c1=S	85*	-10	10	2	8	10
Cc1ccc(NCc2nnc(SCC(=O)OC3CCCCC3)o2)c(C)c1	98*	4	2	2	4	-14
COc1cccc(C(=O)Oc2ccc(C=NNC(=O)c3ccncc3)cc2OC)c1	nt	nt	nt	-13	nt	nt
S=c1[nH]nc(-c2cccc(Cl)c2)n1N=Cc1ccco1	nt	nt	nt	3	nt	nt
CCn1c(O)c(C=NN=Cc2ccc(OC)cc2)c2cc(C3=NNC(=O)CC3)ccc21	nt	nt	nt	8	nt	nt
CCSCc1nnc(SCC(=O)Nc2nc(C)cs2)n1C	-3	41*	7	1	nt	-29
COc1ccc(CCC(=O)N(C)CC(=O)Nc2ccc(N3CCOCC3)cc2)cc1	94*	10	8	3	-13	2
CC1C/C(=C\c2cccnc2)C(=O)/C(=C/c2cccnc2)C1 (stereo not given)	96*	68*	nt	8	-3	nt
CN(C)c1ccc(NC(=O)CSc2nnc(C3CCCCC3)n2N)cc1	99*	8	14	8	-4	-44
COc1cccc(C(=O)C[n+]2ccccc2C=NO)c1	nt	nt	nt	7	nt	nt
Cc1cccc(N2CC(C(=O)NCCC3=CCCCC3)CC2=O)c1C (stereo not given)	-4	nt	14	23*	8	1
O=C(NN=Cc1ccc(OC(=O)c2cccc(F)c2)cc1)c1cccnc1	nt	nt	nt	5	nt	nt

Bioassay records from PubChem BioAssay.
